Most compounds without a hit are left out; they make up all but 1.6% or so of the library.
HNF4A DNA FP = change in binding of human HNF4 alpha to DNA. 360,000 tested, 0.3% active. P41235. AID 1224865. HNF4a-FITC DNA binding, fluorescence polarization, 1 h. activity change, % at 10 µM; in the data active = activity change above about 30%, passing the limit was not always enough
TPT1 inhibitor = C. albicans TPT1 enzyme inhibition. recombinant caTPT1, FP RNA substrate dephosphorylation. AID 1962. 300,000 tested, 0.81% active. inhibition, % at 5 µM;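 active = inhibition above the mean of all tested compounds plus 3 SD, set per screening campaign, cut at about 24% in these data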
CSN deneddyl inh = blocks human CSN-mediated cullin deneddylation. Q92905. Purified CSN, SCF-Nedd8-OG deneddylation, fluorescence polarization. inhibition, % at 12.5 µM. 360,000 tested, 0.38% active. AID 651999;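 active = pattern-corrected inhibition above about 35%, with an unprinted fluorescence ratio check between 0.5 and 1.5, limit read from the data, passing the limit was not always enough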
Target sequence (Q92905 whole entry, looked up, one chain of several): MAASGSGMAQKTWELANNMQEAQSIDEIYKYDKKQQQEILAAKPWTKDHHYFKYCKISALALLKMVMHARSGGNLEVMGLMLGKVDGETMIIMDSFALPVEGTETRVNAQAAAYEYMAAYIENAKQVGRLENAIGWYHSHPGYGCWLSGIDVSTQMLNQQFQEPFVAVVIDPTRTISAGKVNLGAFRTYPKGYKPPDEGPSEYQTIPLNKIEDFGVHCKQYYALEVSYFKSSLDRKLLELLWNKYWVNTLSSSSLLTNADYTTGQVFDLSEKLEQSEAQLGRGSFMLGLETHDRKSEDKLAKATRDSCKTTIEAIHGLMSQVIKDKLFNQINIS
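Detection – fluorescence polarization · System – HEK293T-derived human Csn5 enzyme · Controls – substrate-only high control, full reaction low control · Timing – 90 min, room temperature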
SENP1 inh = SENP1 (human) catalytic domain inhibition | recombinant SENP1 catalytic domain, CyPet-SUMO1-YPet FRET cleavage | inhibition, % at 10 µM | AID 624204 | 360,000 tested, 0.21% active | Q9P0U3;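 active = inhibition at least 30% at 10 µM, raw YFP signal under a set limit, fluorescence ratio 0.5 to 1.5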
Target sequence (Q9P0U3 419-644 limits assumed): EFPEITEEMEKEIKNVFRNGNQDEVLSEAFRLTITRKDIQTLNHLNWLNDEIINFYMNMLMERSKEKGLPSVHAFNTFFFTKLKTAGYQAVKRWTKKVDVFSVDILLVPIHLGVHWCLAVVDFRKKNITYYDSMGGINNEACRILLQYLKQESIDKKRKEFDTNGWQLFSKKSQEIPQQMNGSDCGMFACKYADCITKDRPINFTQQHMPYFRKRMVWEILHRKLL
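Test system: hSENP1 catalytic domain, recombinant; Amount: 20 pM final SENP1 enzyme; Medium: Tris pH 8 buffer plus EDTA, NaCl, BME, BSA, NP40, catalase; Schedule: 50 min enzyme reaction, room temperature, light-protected; Technique: FRET fluorescence in CFP and YFP emission channels; Controls: no-enzyme wells low, DMSO-plus-enzyme wells high control.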
Rpn11 block = Rpn11 (human) deubiquitinase inhibition; AID 588493; human 26S proteasome, Ub4-pepOG fluorescence polarization; 20S core pre-blocked with epoxomicin; inhibition, % at 20 µM; 360,000 tested, 0.59% active;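 active = inhibition at 20 µM, scaled to each plate's controls, above about 33%, limit read from the data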
caTPT1 confirm = confirmation of Candida albicans TPT1 inhibitors; 2,400 tested, 74% active; shares compounds with TPT1 inhibitor; recombinant caTPT1, fluorescence polarization, RNase T1 coupled; inhibition, % at 5 µM; AID 2149;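 active = inhibition above the primary screen limit, the mean inhibition of all tested compounds plus 3 SD, cut at about 25% in these data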
RNase T1 counter = blocks Aspergillus oryzae RNase T1, a TPT1 counter-screen; shares compounds with TPT1 inhibitor; inhibition, % at 5 µM; 2,400 tested, 83% active; RNase T1 cleavage, fluorescence polarization, 1536-well;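 active = inhibition above the solvent-only control well mean plus 3 SD, limit set per screening run, cut at about 23% in these data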;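 note: inhibitors block cleavage so intact labeled substrate keeps polarization high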
Target sequence (P00651 whole entry, looked up): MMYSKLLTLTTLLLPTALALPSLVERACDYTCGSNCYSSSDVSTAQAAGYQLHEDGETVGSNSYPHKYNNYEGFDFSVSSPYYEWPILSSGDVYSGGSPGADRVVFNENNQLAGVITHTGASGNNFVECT
Each line names hits and unclear results; the compound was inactive in the other large screens (follow-up assays come after a bar, where shown).

CCN(CC)c1ccc2cc(S(=O)(=O)c3ccc(Cl)cc3)c(=O)oc2c1	TPT1 inhibitor 86 | caTPT1 confirm 98 | RNase T1 counter 104
CN[C@H]1C[C@H]2c3cc(N4CCN(C)CC4)ccc3CCN2C(=O)[C@H]1[C@H](C)O	none (no result: TPT1 inhibitor)
O=C(CSC1=N/C(=C/c2ccco2)C(=O)N1c1ccc(OC(F)F)cc1)NC1CCS(=O)(=O)C1 (centres undefined)	TPT1 inhibitor 28.0 | caTPT1 confirm 26.0 | RNase T1 counter 34.0
CCC1=[N+](CC(=O)c2ccc(C)cc2)CCn2c(C)ccc21	none
CCOC(=O)C1=C(CC)Nc2ccccc2N=C1NC(=O)c1cc(S(=O)(=O)N2CCOCC2)ccc1C	none (no result: TPT1 inhibitor)
COc1cccc(NC(=O)CN(C)CC(=O)Nc2ccc(Cl)cc2[N+](=O)[O-])c1	none
O=[N+]([O-])c1ccc2c(c1)-c1ccccc1C2=NO	none (no result: TPT1 inhibitor)
CCCCN1C(=O)C2Cc3c([nH]c4ccccc34)CN2C1=S (centres undefined)	TPT1 inhibitor 25 | caTPT1 confirm inactive | RNase T1 counter 38
CC(=O)c1sc(N/N=C\c2c(O)ccc3ccccc23)nc1C	HNF4A DNA FP 83.2, TPT1 inhibitor 117.1 (not shown: Rpn11 block) | caTPT1 confirm 124.5 | RNase T1 counter 119.5
CN(C)c1ccc(/C=C/c2nc3ccccc3c(=O)[nH]2)cc1	HNF4A DNA FP 67, TPT1 inhibitor 64 (not shown: Rpn11 block) | caTPT1 confirm 74 | RNase T1 counter 83
COc1cc(/C=C2\SC(=Nc3ccccc3)NC2=O)cc(Cl)c1O	TPT1 inhibitor 104.6 (not shown: Rpn11 block) | caTPT1 confirm 114.1 | RNase T1 counter 109.5
COc1cc(Br)c(/C=C/c2ccc3cccc(O)c3n2)cc1OC	none
O=C(CSc1ccc2nnc(CCNS(=O)(=O)c3ccccc3)n2n1)Nc1nc2ccccc2s1	none
COc1ccc(C(C(=O)NCc2ccccc2)N(Cc2ccco2)C(=O)c2snc(C(N)=O)c2N)cc1 (centres undefined)	none
CCN(CC)c1c(C)nc2ccc(C(=O)N3CCN(C(=O)c4ccco4)CC3)cn12	none (no result: TPT1 inhibitor)
CC(=O)Nc1ccc(NC(=O)CSc2ncnc3sc(C)c(C)c23)cc1	none
N#C/C(=C\Nc1ccc2cn[nH]c2c1)c1nc(-c2ccc(Cl)cc2)cs1	none
CCCn1c(=O)[nH]c(=O)c2c(C(=O)OCC)cc(-c3cccs3)nc21	none
O=[N+]([O-])c1ccc(C[n+]2cccc3ccccc32)cc1	TPT1 inhibitor 56 (not shown: Rpn11 block) | caTPT1 confirm 27 | RNase T1 counter 36
Cn1cccc1C(=O)/C(C#N)=C/c1ccc(F)cc1	TPT1 inhibitor 53 (not shown: Rpn11 block) | caTPT1 confirm 80 | RNase T1 counter 96
O=C(COC(=O)CNC(=O)c1ccccc1F)Nc1ccc2c(c1)OCCO2	TPT1 inhibitor 55 | caTPT1 confirm inactive | RNase T1 counter inactive
CC/C(C)=N\N=C\c1c(O)n(CC)c2cc(C3=NNC(=O)CC3)ccc12	TPT1 inhibitor 51.5 | caTPT1 confirm 35.4 | RNase T1 counter 47.0
CC(C(=O)N1CCN=C1c1ccccc1)N1C(=O)c2ccccc2C1=O (centres undefined)	none
C/C(=N\NC(=O)COc1ccc([N+](=O)[O-])cc1)c1ccco1	none (no result: TPT1 inhibitor)
NC(=O)C1CCN(C(=O)c2ccc(NS(=O)(=O)/C=C/c3ccccc3)cc2)CC1	none (no result: TPT1 inhibitor)
CCCNC(=O)CCc1c(C)nc2nc(C)nn2c1C	none
CCOc1cc(/C=N\Nc2ccc([N+](=O)[O-])cc2)ccc1OCC(=O)Nc1ccc(C)c(C)c1	TPT1 inhibitor 46 (not shown: Rpn11 block) | caTPT1 confirm 30 | RNase T1 counter 35
N#C/C(=C\c1ccc([N+](=O)[O-])o1)C(=O)Nc1ccc(F)cc1	TPT1 inhibitor 39.5 (not shown: Rpn11 block) | caTPT1 confirm 42.4 | RNase T1 counter 54.7
Cc1ccc(C)c(C(=O)Nc2nc3ccccc3[nH]2)c1	TPT1 inhibitor 25 | caTPT1 confirm inactive | RNase T1 counter inactive
Cc1ccc(CNS(=O)(=O)/C=C/c2ccc3c(c2)OCO3)cc1	none
COc1ccc(/C=C(\C#N)C(=O)C(C)(C)n2cncn2)cc1	TPT1 inhibitor 33 | caTPT1 confirm inactive | RNase T1 counter inactive
O=C(C[C@@H]1C=C[C@H](NC(=O)Cc2ccccn2)[C@@H](CO)O1)NCCc1ccccc1	none (no result: TPT1 inhibitor, Rpn11 block)
O=C(O)c1ccc(N/N=C/C2=C(N3CCOCC3)C(=C\c3ccccc3)/CC2)cc1	HNF4A DNA FP 35, TPT1 inhibitor 101 (not shown: Rpn11 block) | caTPT1 confirm 119 | RNase T1 counter 124
COCC(=O)N1C[C@H](C)[C@H](OC)CN(C)C(=O)c2cc(NC(=O)Nc3cccc(F)c3)ccc2OC[C@@H]1C	none (no result: TPT1 inhibitor, Rpn11 block)
CSCCC(NC(=O)c1ccco1)C(=O)N1CC=C(c2ccccc2)CC1 (centres undefined)	none
CCNC(=O)CSC1=N/C(=C\c2ccc(O)c(OCC)c2)C(=O)N1c1ccc(OC(F)F)cc1	HNF4A DNA FP 89.7, TPT1 inhibitor 90.3, CSN deneddyl inh 46.8 (not shown: Rpn11 block) | caTPT1 confirm 102.0 | RNase T1 counter 97.4
Oc1c(C=Nc2cccc3cccnc23)sc2ccccc12	TPT1 inhibitor 172 (no result: HNF4A DNA FP, CSN deneddyl inh, SENP1 inh, Rpn11 block) | caTPT1 confirm 152 | RNase T1 counter 138
O=[N+]([O-])c1ccc(N/N=C/c2ccccc2O)cc1	TPT1 inhibitor 50.2 | caTPT1 confirm 68.9 | RNase T1 counter 80.5
COc1cc(OC)cc(C(C(=O)NCc2ccccc2)N(Cc2ccco2)C(=O)c2ccno2)c1 (centres undefined)	TPT1 inhibitor 41.9 | caTPT1 confirm inactive | RNase T1 counter 25.0
CN(C)c1ccc(/C=C/c2nc3ccccc3c(=O)n2CCO)cc1	TPT1 inhibitor 80 (not shown: Rpn11 block) | caTPT1 confirm 84 | RNase T1 counter 95
N#Cc1cnc(SCCc2ccccc2)nc1N	TPT1 inhibitor 39 | caTPT1 confirm 32 | RNase T1 counter 42
CN1CCc2c(sc(/N=C/c3c[nH]c4ccccc34)c2C#N)C1	TPT1 inhibitor 44.1 (not shown: Rpn11 block) | caTPT1 confirm 43.4 | RNase T1 counter 52.7
Nc1nc(SCc2nc3scc(-c4ccccc4)c3c(=O)[nH]2)n[nH]1	none
CCOC(=O)c1csc(-c2csc(CCNC(=O)c3ccccc3)n2)n1	none (no result: TPT1 inhibitor)
C=CCNc1nc(N)c([N+](=O)[O-])c(Nc2cccc(Cl)c2)n1	TPT1 inhibitor 36 | caTPT1 confirm inactive | RNase T1 counter inactive
O=C(O)CC(Sc1n[nH]c(=S)s1)C(=O)O (centres undefined)	none

Compound activity (PubChem BioAssay)
